From ChEMBL document CHEMBL1122898, “Antiulcer agents. 1. Gastric antisecretory and cytoprotective properties of substituted imidazo[1,2-a]pyridines” (1985)

Tests used:
Format in all cases: functional
[1] = system: Canis familiaris; assay: Inhibition of histamine stimulated gastric acid secretion in adult mongrel dogs at dose 5 mg/kg given intravenously; conditions: Canis lupus familiaris, Stomach, route intravenous
In short: (§1)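 Dogs with Heidenhain pouches, 12–18 kg, fasted 18 h. Compound given iv in 3 mL or by gavage in 5 mL of 0.4% methylcellulose/saline, 1 h after infusion start. 30-min collections titrated. Summed 3-h AO against the same dog's control AO gives % inhibition. Usually one dog per compound.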

[2] = system: Rattus norvegicus; assay: Gastric antisecretory activity in the pylorus-ligated rat and the reduction in acid output was measured after 4 hr by intraperitoneal (ip) administration of 40 mg/kg dose.
In short: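 Male Charles River CD rats, 150–200 g, fasted 24 h. Pylorus ligated under Brevital anesthesia. 40 mg/kg given ip in 2.5% Tween 80 at ligation. Stomach contents collected at 4 h and titrated with 0.1 N NaOH to pH 7.0. % inhibition from mean AO, 6 treated vs 8 control rats. Student's t test.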

[3] = system: Canis familiaris; assay: Inhibition of histamine stimulated gastric acid secretion in mongrel dogs following 4 mg/kg p.o. administration.; conditions: Canis lupus familiaris, Stomach, route oral; in short: as §1
[4] = system: Canis familiaris; assay: Inhibition of histamine stimulated gastric acid secretion in adult mongrel dogs at dose 8 mg/kg given orally; conditions: Canis lupus familiaris, Stomach, route oral; in short: as §1
[5] = species on record: Rattus norvegicus; assay: Oral gastric cytoprotective activity in the rat against ethanol-induced lesions; conditions: Stomach
In short: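 Rats fasted and water-deprived for 20 h. Compound given orally, 1–30 mg/kg in 0.4% methylcellulose/saline, 30 min before 1 mL absolute ethanol po. Killed 1 h after ethanol. Linear hemorrhagic lesion lengths totalled per stomach, expressed as group mean. ED50 by linear regression.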

[6] = system: Canis familiaris; assay: Inhibition of histamine stimulated gastric acid secretion in adult mongrel dogs at dose 2 mg/kg given intravenously; conditions: Canis lupus familiaris, Stomach, route intravenous; in short: as §1
[7] = system: Canis familiaris; assay: Inhibition of histamine stimulated gastric acid secretion in adult mongrel dogs at dose 1 mg/kg given intravenously; conditions: Canis lupus familiaris, Stomach, route intravenous; in short: as §1

Row | Structure (SMILES) | inhibition in vivo at 5 mg/kg [1] [%] | inhibition in vivo at 40 mg/kg [2] [%] | inhibition in vivo at 4 mg/kg [3] [%] | inhibition in vivo at 8 mg/kg [4] [%] | ED50 [5] [mg/kg] | inhibition in vivo at 2 mg/kg [6] [%] | inhibition in vivo at 1 mg/kg [7] [%]
1 | Cc1nc2c(OCc3ccccc3F)cccn2c1CC#N | 97 | 96 | 34 | 65 | 6 | – | –
2 | Cc1nc2c(OCc3ccncc3)cccn2c1CC#N | 36 | 51 | – | – | 2.6 | – | –
3 | COc1ccc(COc2cccn3c(CC#N)c(C)nc23)cc1 | – | 25 | 13 | 7 | – | 43 | –
4 | Cc1nc2c(OCc3ccc(F)cc3)cccn2c1CC#N | 95 | 99 | 35 | 87 | 5 | – | –
5 | Cc1nc2c(OCc3ccc(Cl)c(Cl)c3)cccn2c1CC#N | – | 42 | 16 | 23 | 6 | 89 | –
6 | Cc1nc2c(OCc3ccccc3)cccn2c1CC(=O)N(C)C | – | 37 | – | – | – | – | 16
7 | Cc1nc2c(OCCCc3ccccc3)cccn2c1CC#N | 80 | 64 | – | 8 | 4.3 | – | –
8 | Cc1nc2cccc(CCc3ccccc3)n2c1CC#N | – | 20 | – | 9 | 7.2 | – | 71
9 | CC(=O)OCc1c(C)nc2c(OCc3ccccc3)cccn12 | 87 | 88 | – | 24 | 5.5 | 54 | –
10 | Cc1nc2c(OCc3ccccc3)cccn2c1C | – | 99 | 0 | 26 | 10 | – | 90
11 | Cc1nc2c(OCc3ccccc3)cccn2c1CC(=N)S | 62 | 67 | 34 | 60 | 7 | 21 | –
12 | Cc1nc2c(OC(C)c3ccccc3)cccn2c1CC#N (stereo unspecified) | 97 | 96 | 6 | 45 | 3.7 | 78 | –
13 | Cc1nc2c([S+]([O-])Cc3ccccc3)cccn2c1CC#N (stereo unspecified) | 26 | 37 | – | – | 5 | – | –
14 | Cc1nc2c(OCc3ccccc3)cccn2c1CC(N)=O | 46 | 28 | 0 | – | 27 | – | –
15 | Cc1nc2c(OCc3ccccc3)cccn2c1CCC#N | 20 | 40 | – | – | 1.5 | – | –
16 | Cc1nc2cc(CCc3ccccc3)ccn2c1CC#N | – | 11 | – | – | 3 | 26 | –
17 | Cc1nc2c(OCc3ccc(C(C)(C)C)cc3)cccn2c1CC#N | 52 | 47 | 37 | 47 | – | – | –
18 | Cc1nc2c(OCc3ccccc3)cccn2c1COC(=O)C(C)(C)C | – | 48 | – | 12 | 8 | 43 | –
19 | Cc1nc2c(OCc3ccc(C(F)(F)F)cc3)cccn2c1CC#N | 59 | 26 | 27 | 25 | 3 | 44 | –
20 | Cc1nc2c(N(C)Cc3ccccc3)cccn2c1CC#N | – | 94 | 23 | – | – | 46 | –

Row | Structure (SMILES) | inhibition in vivo at 5 mg/kg [1] [%] | inhibition in vivo at 40 mg/kg [2] [%] | inhibition in vivo at 4 mg/kg [3] [%] | inhibition in vivo at 8 mg/kg [4] [%] | ED50 [5] [mg/kg] | inhibition in vivo at 2 mg/kg [6] [%] | inhibition in vivo at 1 mg/kg [7] [%]
21 | Cc1nc2c(OCc3ccoc3)cccn2c1CC#N | 60 | 99 | – | 42 | 1.4 | – | –
22 | Cc1cn2cccc(OCc3ccccc3)c2n1 | 70 | 62 | – | 0 | 4 | 61 | –
23 | Cc1nc2c(OCc3ccccc3)cccn2c1C(C)C#N (stereo unspecified) | – | 74 | – | 1 | 2.9 | 4 | –
24 | Cc1nc2c(OCc3ccccc3)cccn2c1C(C)(C)C#N | 0 | 57 | – | – | 12.3 | – | –
25 | Cc1nc2c(OCc3ccccn3)cccn2c1CC#N | 29 | 56 | – | – | 2.4 | – | –
26 | Cc1nc2c(S(=O)(=O)Cc3ccccc3)cccn2c1CC#N | 6 | 9 | – | – | 16 | – | –
27 | Cc1nc2c(OCc3ccc(C#N)cc3)cccn2c1CC#N | 71 | 69 | 0 | 33 | 8 | – | –
28 | CC(C)c1nc2c(OCc3ccccc3)cccn2c1CC#N | 96 | 72 | 36 | 39 | 5 | – | –
29 | Cc1nc2c(OCc3cccc(C(F)(F)F)c3)cccn2c1CC#N | 30 | 61 | – | 38 | 6.5 | – | –
30 | c1ccc(COc2cccn3c4c(nc23)CCCC4)cc1 | – | – | – | 28 | – | 24 | –
31 | Cc1nc2c(Oc3ccccc3)cccn2c1CC#N | 0 | 24 | – | – | 3.4 | – | –
32 | Cc1nc2c(SCc3ccccc3)cccn2c1CC#N | 89 | 22 | – | 2 | 7 | – | –
33 | CCc1nc2c(OCc3ccccc3)cccn2c1C | – | 79 | – | 27 | 9.8 | 78 | –
34 | Cc1nc2ccc(CCc3ccccc3)cn2c1CC#N | 0 | 8 | – | – | 2.7 | – | –
35 | Cc1nc2c(OCc3cccc4ccccc34)cccn2c1CC#N | 78 | 0 | – | 15 | 9.8 | – | –
36 | Cc1cc(C)c(COc2cccn3c(CC#N)c(C)nc23)c(C)c1 | 86 | 49 | 0 | 40 | – | 22 | –
37 | CCc1c(C)nc2c(OCc3ccccc3)cccn12 | – | – | – | – | 2 | 37 | –
38 | Cc1nc2c(COc3ccccc3)cccn2c1C | – | 48 | – | 21 | 6 | 44 | –
39 | Cc1nc2c(OCc3cccnc3)cccn2c1CC#N | 8 | 46 | – | – | 7.4 | – | –
40 | Cc1nc2c(C[S+]([O-])c3ccccc3)cccn2c1C (stereo unspecified) | – | 42 | – | – | – | 0 | –
